How the values were obtained:
[1] = molecular target: T1, Calcium/calmodulin-dependent protein kinase type IV (Homo sapiens) (UniProt Q16566); assay: Inhibition of CAMK4 (unknown origin) at 30 uM by microfluidic mobility shift assay relative to control
T1 sequence (whole entry): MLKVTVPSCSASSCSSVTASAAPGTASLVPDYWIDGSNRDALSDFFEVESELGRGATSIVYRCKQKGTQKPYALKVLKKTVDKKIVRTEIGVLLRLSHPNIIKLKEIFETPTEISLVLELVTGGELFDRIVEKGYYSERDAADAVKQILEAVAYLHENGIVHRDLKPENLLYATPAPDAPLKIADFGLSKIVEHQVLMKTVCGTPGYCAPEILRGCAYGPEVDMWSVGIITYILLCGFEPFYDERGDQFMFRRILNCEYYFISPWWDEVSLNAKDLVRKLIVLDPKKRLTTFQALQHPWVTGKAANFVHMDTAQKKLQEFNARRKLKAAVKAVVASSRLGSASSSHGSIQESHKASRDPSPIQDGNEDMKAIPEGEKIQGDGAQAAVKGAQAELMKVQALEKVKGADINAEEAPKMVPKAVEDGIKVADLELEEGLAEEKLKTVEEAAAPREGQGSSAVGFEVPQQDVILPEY
Method in brief: (§1)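 Single-point screen at 30 µM test compound across a 24-kinase panel in a microfluidic assay format. ATP was set near each enzyme's Km,[ATP]. […] The pan-AGC inhibitor H-89 served as an internal control on every assay plate.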

Homo sapiens = species on record: Homo sapiens; assay: Inhibition of DYRK1 (unknown origin) at 30 uM by microfluidic mobility shift assay relative to control; method in brief: as §1
[2] = molecular target: T2, Serine/threonine-protein kinase Sgk1 (Homo sapiens) (UniProt O00141); assay: Inhibition of SGK1 (unknown origin) at 30 uM by microfluidic mobility shift assay relative to control
T2 sequence (whole entry): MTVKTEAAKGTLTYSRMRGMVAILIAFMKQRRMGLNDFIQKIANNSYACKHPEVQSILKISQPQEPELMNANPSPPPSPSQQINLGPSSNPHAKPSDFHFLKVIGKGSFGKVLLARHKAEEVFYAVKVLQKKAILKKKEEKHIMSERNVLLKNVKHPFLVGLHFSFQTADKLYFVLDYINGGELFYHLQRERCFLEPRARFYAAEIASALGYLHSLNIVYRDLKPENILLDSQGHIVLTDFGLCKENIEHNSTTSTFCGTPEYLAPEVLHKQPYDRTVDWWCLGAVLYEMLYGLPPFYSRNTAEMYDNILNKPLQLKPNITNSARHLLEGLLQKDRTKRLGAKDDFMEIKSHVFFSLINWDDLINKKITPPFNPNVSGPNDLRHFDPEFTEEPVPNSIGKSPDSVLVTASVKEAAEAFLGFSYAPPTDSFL
Method in brief: (§2)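 Single-point screen against a 24-kinase panel in a commercial microfluidic assay format. Compounds were tested at 30 µM, with ATP at approximately the Km,[ATP] of each enzyme. H-89 was included on each assay plate as an internal control.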

[3] = molecular target: Serine/threonine-protein kinase MARK1 (Homo sapiens) (UniProt Q9P0L2); assay: Inhibition of MARK1 (unknown origin) at 30 uM by microfluidic mobility shift assay relative to control; method in brief: as §1
Chain of Serine/threonine-protein kinase MARK1 (Homo sapiens) (Q9P0L2 whole entry, looked up): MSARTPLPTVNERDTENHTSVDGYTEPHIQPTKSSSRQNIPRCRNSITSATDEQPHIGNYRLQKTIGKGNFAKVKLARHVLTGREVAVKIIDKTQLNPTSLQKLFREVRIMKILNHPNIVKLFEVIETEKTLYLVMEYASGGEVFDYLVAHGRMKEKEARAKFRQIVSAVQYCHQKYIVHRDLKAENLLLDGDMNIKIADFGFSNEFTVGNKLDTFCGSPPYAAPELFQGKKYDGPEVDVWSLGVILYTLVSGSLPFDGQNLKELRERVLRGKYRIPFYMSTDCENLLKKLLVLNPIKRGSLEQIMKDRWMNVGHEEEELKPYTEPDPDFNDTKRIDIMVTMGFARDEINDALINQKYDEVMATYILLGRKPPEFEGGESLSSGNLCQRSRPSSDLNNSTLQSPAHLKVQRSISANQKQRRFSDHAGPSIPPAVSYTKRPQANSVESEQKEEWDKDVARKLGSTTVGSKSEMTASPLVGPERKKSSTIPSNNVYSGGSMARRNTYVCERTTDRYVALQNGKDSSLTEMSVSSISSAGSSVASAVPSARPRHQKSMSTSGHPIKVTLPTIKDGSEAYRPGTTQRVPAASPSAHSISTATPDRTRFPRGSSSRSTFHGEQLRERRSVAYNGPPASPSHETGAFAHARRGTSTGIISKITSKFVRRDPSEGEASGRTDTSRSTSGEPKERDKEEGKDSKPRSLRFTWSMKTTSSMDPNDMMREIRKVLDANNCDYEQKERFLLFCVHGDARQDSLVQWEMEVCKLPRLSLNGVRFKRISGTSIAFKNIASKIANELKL

[4] = molecular target: Ribosomal protein S6 kinase alpha-3 (Homo sapiens) (UniProt P51812); assay: Inhibition of RSK2 (unknown origin) at 30 uM by microfluidic mobility shift assay relative to control; method in brief: as §2
Chain of Ribosomal protein S6 kinase alpha-3 (Homo sapiens) (P51812 whole entry): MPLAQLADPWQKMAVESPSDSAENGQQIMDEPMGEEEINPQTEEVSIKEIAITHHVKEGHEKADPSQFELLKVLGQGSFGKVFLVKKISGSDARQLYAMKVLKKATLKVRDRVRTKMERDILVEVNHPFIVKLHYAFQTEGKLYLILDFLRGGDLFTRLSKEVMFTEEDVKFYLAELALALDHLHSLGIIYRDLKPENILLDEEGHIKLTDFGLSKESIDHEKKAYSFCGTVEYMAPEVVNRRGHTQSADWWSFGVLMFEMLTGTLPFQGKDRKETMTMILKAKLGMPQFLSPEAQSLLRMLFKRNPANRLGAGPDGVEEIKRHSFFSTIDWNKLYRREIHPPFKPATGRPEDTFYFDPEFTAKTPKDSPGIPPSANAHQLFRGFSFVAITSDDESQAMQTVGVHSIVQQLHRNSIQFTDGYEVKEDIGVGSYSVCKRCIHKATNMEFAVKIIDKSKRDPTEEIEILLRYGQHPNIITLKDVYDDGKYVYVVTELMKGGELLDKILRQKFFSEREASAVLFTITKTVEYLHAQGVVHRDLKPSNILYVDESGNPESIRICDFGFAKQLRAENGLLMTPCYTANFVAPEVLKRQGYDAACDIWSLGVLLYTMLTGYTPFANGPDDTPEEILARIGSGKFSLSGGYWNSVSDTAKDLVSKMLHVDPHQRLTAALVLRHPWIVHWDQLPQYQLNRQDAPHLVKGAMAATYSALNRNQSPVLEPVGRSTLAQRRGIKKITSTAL

[5] = molecular target: T3, Serine/threonine-protein kinase D3 (Homo sapiens) (UniProt O94806); assay: Inhibition of PKD3 (unknown origin) at 30 uM by microfluidic mobility shift assay relative to control; method in brief: as §2
T3 sequence (whole entry): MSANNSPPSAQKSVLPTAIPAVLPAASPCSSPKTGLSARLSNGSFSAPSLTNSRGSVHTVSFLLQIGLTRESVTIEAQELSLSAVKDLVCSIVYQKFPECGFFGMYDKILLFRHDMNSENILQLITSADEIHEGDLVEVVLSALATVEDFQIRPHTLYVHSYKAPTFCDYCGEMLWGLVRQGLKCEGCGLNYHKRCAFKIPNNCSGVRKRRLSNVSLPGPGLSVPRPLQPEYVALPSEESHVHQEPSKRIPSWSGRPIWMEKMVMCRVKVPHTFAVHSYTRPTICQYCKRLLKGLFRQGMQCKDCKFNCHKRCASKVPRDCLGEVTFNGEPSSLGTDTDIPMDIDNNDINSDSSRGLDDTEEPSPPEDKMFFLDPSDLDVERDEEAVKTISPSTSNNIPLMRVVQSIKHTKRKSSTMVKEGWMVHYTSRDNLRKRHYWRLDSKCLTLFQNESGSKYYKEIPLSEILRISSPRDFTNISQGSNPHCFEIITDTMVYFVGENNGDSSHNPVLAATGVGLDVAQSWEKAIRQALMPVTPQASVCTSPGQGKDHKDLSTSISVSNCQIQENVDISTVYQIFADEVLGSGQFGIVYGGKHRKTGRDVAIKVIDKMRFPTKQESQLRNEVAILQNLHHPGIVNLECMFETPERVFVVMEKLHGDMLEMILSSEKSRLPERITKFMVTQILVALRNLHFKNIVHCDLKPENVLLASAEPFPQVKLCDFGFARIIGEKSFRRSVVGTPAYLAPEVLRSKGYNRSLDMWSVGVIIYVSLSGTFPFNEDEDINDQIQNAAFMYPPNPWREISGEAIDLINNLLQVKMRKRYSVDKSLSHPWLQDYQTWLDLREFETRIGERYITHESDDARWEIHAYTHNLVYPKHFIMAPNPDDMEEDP

SMILES	inhibition [1] [%]	inhibition (Homo sapiens) [%]	inhibition [2] [%]	inhibition [3] [%]	inhibition [4] [%]	inhibition [5] [%]
c1ccc(C2CCNC3(CCN(c4ncnc5[nH]cnc45)CC3)C2)cc1 (racemic)	18	8	41	89	84	53
c1ccc(CC2CCNC3(CCN(c4ncnc5[nH]cnc45)CC3)C2)cc1 (racemic)	14	7	64	99	94	81
c1ccc(CC2CCC3(CCN(c4ncnc5[nH]cnc45)CC3)NC2)cc1 (racemic)	18	13	15	0	63	25
